Most compounds without a hit are left out; they make up all but 2.1% or so of the library.
Runt-CBFb FRET: Runt domain-CBFb interaction inhibition; Cerulean-Runt/Venus-CBFb FRET ratio 530/480, 1 h; inhibition, % at 20 µM; 220,000 compounds, 0.46% hits; AID 1496;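 active = inhibition over about 50% at 20 µM in the single-dose screen, limit read from the data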
Target sequence (Q01196 whole entry, looked up, the tested form may be a part): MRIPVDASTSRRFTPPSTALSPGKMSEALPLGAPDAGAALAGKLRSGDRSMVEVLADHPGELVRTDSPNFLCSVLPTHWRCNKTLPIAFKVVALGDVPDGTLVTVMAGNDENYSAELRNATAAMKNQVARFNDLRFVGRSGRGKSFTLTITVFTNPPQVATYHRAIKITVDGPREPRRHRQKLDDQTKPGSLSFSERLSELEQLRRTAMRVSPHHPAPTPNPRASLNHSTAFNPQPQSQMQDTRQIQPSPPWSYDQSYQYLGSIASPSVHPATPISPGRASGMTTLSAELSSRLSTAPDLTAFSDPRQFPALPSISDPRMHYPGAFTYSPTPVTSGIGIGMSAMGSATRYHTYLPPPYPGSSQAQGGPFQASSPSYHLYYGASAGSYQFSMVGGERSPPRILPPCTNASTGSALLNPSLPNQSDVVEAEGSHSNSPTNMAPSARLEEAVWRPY
Target sequence (Q13951 whole entry, looked up, the tested form may be a part): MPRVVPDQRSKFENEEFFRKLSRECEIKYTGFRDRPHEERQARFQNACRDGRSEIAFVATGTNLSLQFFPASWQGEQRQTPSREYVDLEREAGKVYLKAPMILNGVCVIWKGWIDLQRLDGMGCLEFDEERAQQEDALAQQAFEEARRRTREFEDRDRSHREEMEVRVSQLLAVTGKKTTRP
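Buffer or medium: Tris pH 7.5 buffer with BSA. Assay system: Cerulean-labeled Runt domain protein. Amount: each fluorescent fusion protein 100 nM. Read-out basis: loss of energy transfer signal. Incubation: 1 h compound exposure, room temperature. Probe or stimulus: Venus-CBFb binding partner, 100 nM. Detection: FRET, excitation 422 nm, emission at 530 and 480 nm.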
Hck-Nef inh: human Hck-Nef kinase inhibition; inhibition, % at 20 µM; 220,000 compounds, 0.68% hits; AID 463187; P08631; Recombinant Hck-YEEI plus Nef, Z-Lyte FRET kinase assay;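 active = Hck-Nef kinase inhibition above about 50%, limit read from the data; inactive = inhibition below that limit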
Runt-SMMHC FRET: Runt domain-CBFb-SMMHC interaction inhibition. AID 1434. inhibition, % at 20 µM. 220,000 compounds, 0.74% hits. Q01196+Q13951. Cerulean-Runt/Venus-CBFb-SMMHC FRET ratio 530/480, 1 h;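 active = mean inhibition across duplicate retests at 20 µM reaching about 50%, limit read from the data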;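 also: inhibitors lower the FRET ratio by blocking Runt binding to CBFb-SMMHC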
p97 ATPase inh: blocks human p97 ATPase activity | P55072 | 220,000 compounds, 0.42% hits | AID 1481 | recombinant p97 ATPase, Kinase-Glo ATP luminescence, 3 h | inhibition, % at 8 µM; in the data active = inhibition above about 15%
Tb hexokinase: blocks Trypanosoma brucei hexokinase 1 activity; AID 1430; 220,000 compounds, 0.11% hits; inhibition, % at 10 µM; recombinant TbHK1, G6PDH-coupled NADH A340;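 active = inhibition of 50% or more in the single-dose primary screen; inactive = inhibition below 50%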
RanGTP-Impb inh: inhibitors of RanGTP-importin-beta interaction, primary screen, biochemical, FRET, CFP-Ran, YFP-importin-beta, homogeneous; cell-free CFP-Ran/YFP-importin-beta FRET ratio; inhibition, % (test concentration not listed); 300,000 compounds, 1.1% hits; AID 2216;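 active = more than half of the replicate wells show a fall in the fluorescence ratio signal beyond about 16%, limit read from the data, passing the limit was not always enough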
Hck-Nef confirm: confirmation of Hck-Nef kinase inhibitors. shares compounds with Hck-Nef inh. Recombinant Hck-YEEI:Nef, Z-Lyte FRET kinase assay. calls only at 10 µM. 1,300 compounds, 28% hits. AID 463188;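 active = average inhibition of at least 50%, with Z-scores no higher than 3 in both the phospho-tyrosine peptide and fluorescence counterscreens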
Hits are given with their value.

How did N#Cc1ccc(CSc2nnc(NC(=O)c3ccc4ncsc4c3)s2)cc1 do in these assays?
Runt-CBFb FRET: inactive; Hck-Nef inh: 68.2; Runt-SMMHC FRET: inactive; p97 ATPase inh: inactive; Tb hexokinase: inactive; RanGTP-Impb inh: inactive; Hck-Nef confirm: inactive

Results for CCN(CC)CCNc1cc(C)c(C#N)c2nc3ccccc3n12 ?
RanGTP-Impb inh: inactive

What do the screens show for `CCN1CCCc2cc(CN(CCN3CCOCC3)C(=S)Nc3ccc(OC)c(OC)c3)ccc21`?
Runt-CBFb FRET: inactive; Hck-Nef inh: 52; Runt-SMMHC FRET: inactive; p97 ATPase inh: inactive; Tb hexokinase: inactive; RanGTP-Impb inh: inactive; Hck-Nef confirm: inactive

How did N#Cc1ccc(C(=O)NCCCSc2ccccc2)cc1 do in these assays?
RanGTP-Impb inh: inactive

Results for COc1ccc(/C=C(/NC(=O)c2ccccc2)C(=O)N2CCCC2)cc1 ?
RanGTP-Impb inh: inactive

Results for Brc1ccc(C2C3=C(Nc4ncnn42)c2ccccc2OC3c2ccncc2)cc1 (stereo unspecified) ?
Runt-CBFb FRET: inactive; Hck-Nef inh: 73; Runt-SMMHC FRET: inactive; p97 ATPase inh: inactive; Tb hexokinase: inactive; RanGTP-Impb inh: inactive; Hck-Nef confirm: active

Results for O=C(Nc1nccs1)C1(c2ccc(Cl)cc2)CC1 ?
Runt-CBFb FRET: inactive; Hck-Nef inh: inactive; Runt-SMMHC FRET: inactive; p97 ATPase inh: inactive; Tb hexokinase: inactive; RanGTP-Impb inh: inactive

How did C/C(=N\NC(=O)C(NC(=O)c1ccccc1)C(C)C)c1ccccc1 (stereo unspecified) do in these assays?
Runt-CBFb FRET: inactive; Hck-Nef inh: inactive; Runt-SMMHC FRET: inactive; p97 ATPase inh: inactive; Tb hexokinase: inactive; RanGTP-Impb inh: inactive

What do the screens show for `CCN(CCO)c1nc(SC)nc2c1sc1nc(-c3ccco3)c3c(c12)CCC3`?
Runt-CBFb FRET: inactive; Hck-Nef inh: 68; Runt-SMMHC FRET: inactive; p97 ATPase inh: inactive; Tb hexokinase: inactive; RanGTP-Impb inh: inactive; Hck-Nef confirm: inactive

How did CSc1ccccc1NC(=O)c1cc(-c2cccnc2)nc2ccc(Br)cc12 do in these assays?
Runt-CBFb FRET: inactive; Hck-Nef inh: 57; Runt-SMMHC FRET: inactive; p97 ATPase inh: inactive; Tb hexokinase: inactive; RanGTP-Impb inh: inactive; Hck-Nef confirm: inactive

How did Cc1ccc2c(cnn2C(=O)CCCC(=O)NCc2ccc(Cl)cc2)c1 do in these assays?
RanGTP-Impb inh: 26.1

How did CCNC(=S)NC(=NCc1cccnc1)Nc1nc(C)cc(C)n1 do in these assays?
RanGTP-Impb inh: 19

Results for Nc1nc(N2CCN(c3ccc(F)cc3)CC2)n[nH]1 ?
Runt-CBFb FRET: inactive; Hck-Nef inh: inactive; Runt-SMMHC FRET: inactive; p97 ATPase inh: inactive; Tb hexokinase: inactive; RanGTP-Impb inh: inactive

Results for Cn1ncc2c(O/N=C(\N)c3ccc(C(F)(F)F)cc3)ncnc21 ?
Runt-CBFb FRET: inactive; Hck-Nef inh: inactive; Runt-SMMHC FRET: inactive; p97 ATPase inh: inactive; Tb hexokinase: inactive; RanGTP-Impb inh: inactive

How did COc1ccccc1C(=O)N1CCN(c2cccc(Cl)c2)CC1 do in these assays?
Hck-Nef inh: inactive; Runt-SMMHC FRET: inactive; p97 ATPase inh: inactive; Tb hexokinase: inactive; RanGTP-Impb inh: inactive

Results for O=[N+]([O-])c1ccc(S(=O)(=O)NCC2COc3ccccc3O2)cc1 (stereo unspecified) ?
RanGTP-Impb inh: 186.9

How did Cc1cc(C)nc(SC(C(=O)O)c2ccccc2)n1 (stereo unspecified) do in these assays?
Runt-CBFb FRET: inactive; Hck-Nef inh: inactive; Runt-SMMHC FRET: inactive; p97 ATPase inh: inactive; Tb hexokinase: inactive; RanGTP-Impb inh: inactive

What do the screens show for `CCc1nc(SCC(=O)Nc2ccc3c(c2)OCCO3)c2oc3ccccc3c2n1`?
Runt-CBFb FRET: inactive; Hck-Nef inh: 88; Runt-SMMHC FRET: inactive; p97 ATPase inh: inactive; Tb hexokinase: inactive; RanGTP-Impb inh: inactive; Hck-Nef confirm: inactive

Results for CCOC(=O)c1[nH]c2ccccc2c1NC(=S)Nc1cc(C)ccc1C ?
Runt-CBFb FRET: inactive; Hck-Nef inh: 57; Runt-SMMHC FRET: inactive; p97 ATPase inh: inactive; Tb hexokinase: inactive; RanGTP-Impb inh: inactive; Hck-Nef confirm: inactive

How did CCN1C(=O)c2ccccc2Sc2ccc(C(=O)NCCCN(CC(C)C)CC(C)C)cc21 do in these assays?
RanGTP-Impb inh: inactive

How did N#Cc1c2nc3ccccc3nc2n2cc(NC(=O)c3ccc(F)cc3)ccc12 do in these assays?
Runt-CBFb FRET: inactive; Hck-Nef inh: 72.2; Runt-SMMHC FRET: inactive; p97 ATPase inh: inactive; Tb hexokinase: inactive; Hck-Nef confirm: inactive

How did COc1cc2c(cc1OC)C(c1ccc([N+](=O)[O-])cc1)NC(=O)C2 (stereo unspecified) do in these assays?
RanGTP-Impb inh: inactive

What do the screens show for `COc1ccccc1C1CN(c2ccc(F)cc2F)N=C1c1cccs1` (stereo unspecified)?
Runt-CBFb FRET: inactive; Hck-Nef inh: inactive; Runt-SMMHC FRET: 83; p97 ATPase inh: inactive; Tb hexokinase: inactive; RanGTP-Impb inh: inactive

What do the screens show for `Cc1ccc(-c2cc(-c3ccc(C)o3)nc(N)c2C#N)cc1`?
Runt-CBFb FRET: inactive; Hck-Nef inh: inactive; Runt-SMMHC FRET: inactive; p97 ATPase inh: inactive; Tb hexokinase: inactive; RanGTP-Impb inh: inactive

What do the screens show for `CN(C(=O)c1cc([N+](=O)[O-])ccc1NCc1cccnc1)c1ccccc1`?
RanGTP-Impb inh: inactive

How did Cc1cc(C)cc(-n2c3nc4ccccc4nc3c3c(=O)n(Cc4ccco4)cnc32)c1 do in these assays?
Runt-CBFb FRET: inactive; Hck-Nef inh: inactive; p97 ATPase inh: inactive; Tb hexokinase: inactive; RanGTP-Impb inh: 19

What do the screens show for `O=C(COC(=O)[C@H](Cc1c[nH]c2ccccc12)NC(=O)c1cccs1)NCc1ccccc1`?
Runt-CBFb FRET: inactive; Hck-Nef inh: inactive; Runt-SMMHC FRET: inactive; p97 ATPase inh: inactive; Tb hexokinase: inactive; RanGTP-Impb inh: inconclusive

What do the screens show for `COc1ccc(Nc2ccnc(Nc3ccc(OC)cc3)n2)cc1`?
Runt-CBFb FRET: inactive; Hck-Nef inh: 88; Runt-SMMHC FRET: inactive; p97 ATPase inh: inactive; Tb hexokinase: inactive; RanGTP-Impb inh: inactive; Hck-Nef confirm: active

How did Clc1ccc(CONc2ncnc3nonc23)c(Cl)c1 do in these assays?
Hck-Nef inh: inactive; Runt-SMMHC FRET: inactive; p97 ATPase inh: inactive; Tb hexokinase: inactive
